NPR1 activator: GC-A stimulated cGMP production enhancers – HEK293 GC-A cells, cGMP TR-FRET, EC30 ANP, primary screen | 0.14% of 370,000 active | activation, % at 10 µM | AID 1671463, 2021 | 0% at EC30 ANP, 100% saturating ANP | Atrial natriuretic peptide receptor 1 (Homo sapiens), P16066; in the data active means activation above about 40%
MT1-MMP act inh: blockers of MT1-MMP proenzyme processing, primary screen, HT1080 RFP-PRO-GFP cells, GFP/RFP fluorescence | AID 651647, 2012 | 0.061% of 360,000 active | GFP/RFP ratio fluorescence, overnight; percent of plate control window, DMSO zero | GFP/RFP ratio change, % at 20 µM;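 active means GFP/RFP ratio change of at least 30% with cell ATP level not reduced by more than half and red fluorescence within 50% of control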
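Test system: HT1080 RFP-PRO-GFP cells; Benchmarks: DMSO and RFP-L50D-GFP cell wells; Timing: cells overnight before dosing, compound overnight, 37 °C, 5% CO2; Compound: one 20 µM compound dose with 1% DMSO; Read-out: GFP/RFP fluorescence ratio.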
GC-B act: human GC-B receptor activators, primary screen, HEK293 GC-B cells, cGMP TR-FRET, EC30 CNP; Atrial natriuretic peptide receptor 2 (Homo sapiens), P20594; 0% at EC30 CNP, 100% saturating CNP; activation, % at 10 µM; 0.11% of 370,000 active;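 active means activation at 10 µM reaching about 35% in either raw or pattern-adjusted values, limit read from the data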
SKN-1 inh: suppressors of acrylamide-induced Pgst-4::GFP reporter in worms, primary screen, SKN-1 inhibitor project, whole organism, uHTS, GFP/RFP fluorescence ratio, strain VP596 | C. elegans VP596 Pgst-4::GFP/RFP ratio, 24 h | inhibition, % at 21.8 µM | 0.49% of 360,000 active;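 active means interference check ratio from 0.5 to 1.5 plus GFP to RFP signal ratio inhibition reaching or exceeding a fixed threshold, cut at about 30% in these data, passing the limit was not always enough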
A1 inh: caspase 3/7 activation in MEF A1-2A-BIM cells, primary screen, A1 inhibitor project, cell-based, luminescence, HTS; AID 2462, 2010; 0.066% of 330,000 active; Caspase-Glo 3/7 luminescence, 3 h; percent of clofoctol response, vehicle zero; caspase activation, % (no concentration beside the values);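 active means over half of replicate activation scores above 10%, or exactly half above 10 with the replicate mean above 10; inconclusive means replicate mean below 10 yet half the replicates above 10; inactive means over half of replicates below 10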
TbMetRS inhib: T. brucei MetRS inhibitors, primary screen, biochemical, luminescence; purified T. brucei MetRS, ATP depletion, Kinase-Glo luminescence; inhibition, % at 11.9 µM; 0.4% of 360,000 active; AID 624268, 2012;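 active means inhibition above a per-plate cutoff of the control wells' mean inhibition plus 3 SD, cut at about 5.5% in these data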
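Material: T. brucei methionyl-tRNA synthetase, purified; reagent: substrates ATP, L-methionine and bulk Escherichia coli tRNA; dosing: 11.9 µM single point; timing: 15 min plus 2 h at 25 °C; detection: luminescence of leftover ATP; evaluation: % inhibition; control set: DMSO-only wells as low control; replicates: singlicate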
Each line names hits and unclear results; the compound was inactive in the other large screens. This is a sample that favours compounds with a hit; in the whole collection about 1.1% have one here.

C[N+]1=C2N[C@@H](c3ccccc3)CC(=O)N2/C(=C\c2ccccc2)[C@@H]1Cc1ccccc1	none (no result: MT1-MMP act inh, SKN-1 inh, A1 inh, TbMetRS inhib)
Cc1ccc(Nc2nc(N)nc(CSc3nnc(-c4ccncc4)o3)n2)cc1	SKN-1 inh 46.1
O=C(Nc1nc2c(Cl)cccc2s1)C1CC1	none
Cc1cccc(C)c1N(CC(=O)Nc1cccc(N(C)S(C)(=O)=O)c1)S(C)(=O)=O	SKN-1 inh 37
Cc1ccc(Cn2c(=S)[nH]c3ccccc3c2=O)cc1	none
C[C@@H]1ON(C)[C@H]2C[C@H]3c4[nH]c5c(-c6ccc7c(c6)OCO7)cccc5c4CCN3C[C@@H]12	none (no result: MT1-MMP act inh, SKN-1 inh, A1 inh, TbMetRS inhib)
CCCCCc1ccc(NC(=O)O[C@@H]2CC[C@@]34CCCN3C(=O)CCC[C@H]4C2)cc1	none (no result: MT1-MMP act inh, SKN-1 inh, A1 inh, TbMetRS inhib)
O=C(/C=C/c1ccco1)N1CCc2ccccc21	SKN-1 inh 58
CCOC(=O)c1c(C)[nH]c(O)c1C=Nc1ccc(C(F)(F)F)cc1	SKN-1 inh 60
CCNC(=S)N/N=C/c1ccc(OCC(=O)Nc2ccc(OC)cc2)c(OC)c1	GC-B act 55
CC(C)(C)C1=CC=C(C(C)(C)C)C(=O)C1=O	A1 inh 6.4 (no result: NPR1 activator, MT1-MMP act inh, GC-B act, SKN-1 inh, TbMetRS inhib)
COc1ccc(-n2nc(C#N)c(Cl)cc2=O)cc1	NPR1 activator 47 (no result: A1 inh)
CC(=O)N1/C(=C/c2ccc(N(C)C)cc2)C(=O)c2ccccc21	SKN-1 inh 35 (no result: A1 inh)
N#CCOc1nc(N2CCOCC2)nc(N2CCOCC2)n1	none
COC(=O)c1cccc(OCC(O)Cn2ccnc2)c1 (stereo not drawn)	none
O=C1c2ccccc2C(Nc2ccccc2)N1Cc1ccc2c(c1)OCO2 (stereo not drawn)	NPR1 activator 62
COC(=O)C[C@H]1CC[C@@H]2[C@@H](COc3ccc(NC(=O)c4ccno4)cc3C(=O)N2C)O1	none (no result: MT1-MMP act inh, SKN-1 inh, A1 inh, TbMetRS inhib)
CC1=C(SCc2ccccc2)C(=O)c2ccccc2C1=O	none (no result: A1 inh)
O=C(COC(=O)c1ccc(Cl)nc1)Nc1ccc2ccccc2c1	SKN-1 inh 47 (no result: A1 inh)
CCOc1ccccc1NC(=O)/C(C#N)=C/c1c(C)nn(-c2ccc(F)cc2)c1Cl	none
COC(=O)CSc1nc(N)c2c3c(sc2n1)C(c1ccccc1)SC(c1ccccc1)C3 (stereo not drawn)	A1 inh 16 (no result: NPR1 activator, GC-B act)
O=C(COC(=O)c1cccc(S(=O)(=O)N2CCCC2)c1)Nc1ccc(Cl)cc1	GC-B act 97 (no result: A1 inh)
CN1Cc2nnn(Cc3ccccc3)c2-c2cc(N3CCCC3)ccc2S1(=O)=O	none (no result: MT1-MMP act inh, SKN-1 inh, A1 inh, TbMetRS inhib)
c1cc(-c2cccs2)nc(-c2cccs2)c1	none
Cc1nc(NC(=O)C2CC3CCCC(C2)C3=O)sc1C (stereo not drawn)	SKN-1 inh 33
Cc1ccc(S(=O)(=O)N2CCC(c3nc4ccccc4o3)CC2)s1	none (no result: MT1-MMP act inh, SKN-1 inh, A1 inh, TbMetRS inhib)
N#CCCn1cc(/C=N/NC(N)=S)c(-c2ccc(Br)cc2)n1	GC-B act 55
CCOC(=O)CCCSc1nc(-c2ccc3c(c2)OCO3)cc(C(F)(F)F)c1C#N	NPR1 activator 51
CC1=NOC(=O)/C1=C/c1ccc(-c2ccc(Cl)cc2)o1	SKN-1 inh 37 (no result: NPR1 activator, GC-B act)
COc1cc(-c2c(C(=O)c3ccccc3)[nH]c(N)c2C(N)=O)ccc1O	none (no result: MT1-MMP act inh, SKN-1 inh, A1 inh, TbMetRS inhib)
CCCCCCCCN1C(=O)[C@@H](CC(=O)N2CCCCC2)C[C@@]2(C(=O)OC)C1=C[C@H](C(C)C)O[C@@H]2C1CC1	none (no result: MT1-MMP act inh, SKN-1 inh, A1 inh, TbMetRS inhib)
Nc1ccc(N=Nc2ccccc2)c2ccccc12	none
Clc1ccccc1-c1ncc(-c2ccccc2)o1	SKN-1 inh 42
CCOCCOC(=O)c1[nH]c2c(c1C)C(=O)CC(c1cccs1)C2 (stereo not drawn)	A1 inh 5.9 (no result: MT1-MMP act inh)
CCOc1cc(/C=C2/C(=N)N3C=CSC3=NC2=O)ccc1OCCCOc1ccccc1C	A1 inh 41
CCC(=O)N1c2ccc(S(=O)(=O)CCC(=O)NCc3cccs3)cc2CC1C (stereo not drawn)	SKN-1 inh 43
CN(N=O)c1ccc(CC2CCc3ccccc32)cc1 (stereo not drawn)	SKN-1 inh 44 (no result: A1 inh)

Compound activity deposited in PubChem BioAssay by several laboratories.
